Laboratory results reported in ChEMBL document CHEMBL1124060, “2-Ethynylbenzenealkanamines. A new class of calcium entry blockers” (1988).

Tests used:
Type in all cases: functional
[1] = species on record: Cavia porcellus; assay: Concentration needed to elicit a 75% increase beyond control in coronary flow in ''Langendorff'', guinea pig heart (in vitro)
Outline: (§1)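 Isolated Langendorff-perfused guinea pig hearts infused with a range of drug concentrations; force (g), rate (beats/min) and coronary flow (mL/min) recorded. A linear regression of percent-control flow gives C175, the micromolar concentration raising flow to 175% of control, reported only if within the tested range. Raw data analysed by paired t tests.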

[2] = species on record: Cavia porcellus; assay: Concentration needed to achieve a 75% increase in coronary blood flow in 'Langendorff', guinea pig heart (in vitro negative inotropic activity); outline: as §1
[3] = species on record: Cavia porcellus; assay: Concentration needed to achieve a 75% increase in coronary blood flow in 'Langendorff', guinea pig heart (in vitro Negative inotropic potency); outline: as §1
[4] = system: Rattus norvegicus; assay: Ability to lower blood pressure in the spontaneously hypertensive rat (SHR) at 3 mg/kg (p.o.); conditions: route oral
Outline: (§2)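 Spontaneously hypertensive rats dosed orally at the stated dose; read-out is the maximum fall in blood pressure (mmHg), with significance shown as P.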

[5] = system: Rattus norvegicus; assay: Ability to lower blood pressure in the spontaneously hypertensive rat (SHR) at 10 mg/kg (p.o.); conditions: route oral; outline: as §2
[6] = system: Rattus norvegicus; assay: Ability to lower blood pressure in the spontaneously hypertensive rat (SHR) at 30 mg/kg (p.o.); conditions: route oral
Outline: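 Spontaneously hypertensive rats were given a single oral dose of the compound. The read-out was the maximum fall in blood pressure, in mmHg, after that dose. A P value for significance was reported with each value.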

[7] = species on record: Oryctolagus cuniculus; assay: In vitro inhibition of development of isometric tension, in response to KCl (60 uM) in rabbit aorta
Outline: (§3)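 Test compounds at 10 μM; tension and calcium influx each expressed as % change from control, measured against KCl ([…]) or NE (10 μM) stimulus.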

[8] = species on record: Oryctolagus cuniculus; assay: In vitro inhibition of development of isometric tension, in response to norepinephrine (NE, 10 uM) in rabbit aorta; outline: as §3
[9] = species on record: Oryctolagus cuniculus; assay: Inhibition of [Ca2+] influx in response to a stimulus of KCL (60 uM); outline: as §3
[10] = species on record: Oryctolagus cuniculus; assay: Inhibition of [Ca2+] influx in response to a stimulus of norepinephrine (NE, 10 uM); outline: as §3

| Structure (SMILES) | C175 [1] | Contractile force, % of control [2] | P (Ei) [3] | Max fall in blood pressure [4] | Max fall in blood pressure [5] | Max fall in blood pressure [6] | Change [7] | Change [8] | Change [9] | Change [10] | Control [2] |
| --- | --- | --- | --- | --- | --- | --- | --- | --- | --- | --- | --- |
| COc1cccc(CCN(C)C(C)Cc2cc(OC)ccc2C#Cc2ccccc2)c1 (configuration not stated) | 0.0035 µM | 95% | 0.21 | 67 mmHg | – | – | – | – | – | – | – |
| COc1ccc(C#Cc2ccc(C#N)cc2)c(CC(C)N(C)CCc2ccc(OC)c(OC)c2)c1 (configuration not stated) | 0.45 µM | 75% | <0.05 | – | 27 mmHg | – | – | – | – | – | – |
| COc1ccc(C#CCCc2ccccc2)c(CCCN(C)CCc2ccc(OC)c(OC)c2)c1 | 1.25 µM | 100% | >0.5 | – | 12 mmHg | – | – | – | – | – | – |
| CCC#Cc1ccc(OC)cc1CCCN(C)CCc1ccc(OC)c(OC)c1 | 1 µM | 80% | <0.05 | – | 24 mmHg | – | – | – | – | – | – |
| COc1ccc(C#Cc2ccccc2)c(CC(C)N(C)CCCCc2ccccc2)c1 (configuration not stated) | 2.75 µM | 90% | >0.05 | – | – | 74 mmHg | – | – | – | – | – |
| COc1ccc(C#Cc2ccc(C(F)(F)F)cc2)c(CC(C)N(C)CCc2ccc(OC)c(OC)c2)c1 (configuration not stated) | 2 µM | 90% | >0.5 | – | – | 49 mmHg | – | – | – | – | – |
| COc1ccc(C#Cc2ccccc2)c(CC(C)NCCc2ccc(Cl)cc2)c1 (configuration not stated) | >3 µM | >25% | <0.05 | – | 39 mmHg | – | – | – | – | – | – |
| COc1ccc(C#Cc2ccccc2)c(CC(C)NCCc2cccc(Cl)c2Cl)c1 (configuration not stated) | 0.0048 µM | 83% | 0.031 | 45 mmHg | – | – | – | – | – | – | – |
| COc1ccc(CCN(C)C(C)Cc2ccccc2C#Cc2ccccc2)cc1OC (configuration not stated) | 0.2 µM | 90% | >0.05 | – | 13 mmHg | – | – | – | – | – | – |
| CCCCCCN(C)C(C)Cc1cc(OC)ccc1C#Cc1ccccc1 (configuration not stated) | >3 µM | – | – | – | 48 mmHg | – | – | – | – | – | – |
| COc1ccc(C#Cc2ccc(SC)cc2)c(CC(C)N(C)CCc2ccc(OC)c(OC)c2)c1 (configuration not stated) | 0.55 µM | 80% | 0.5 | – | – | 45 mmHg | – | – | – | – | – |
| COc1ccc(C#Cc2ccc(C(C)C)cc2)c(CC(C)N(C)CCc2ccc(OC)c(OC)c2)c1 (configuration not stated) | 4.04 µM | 34% | <0.001 | 13 mmHg | – | – | – | – | – | – | – |
| COc1ccc(C#Cc2ccccc2)c(CC(C)N(C)CCc2ccccc2)c1 (configuration not stated) | 0.5 µM | 115% | >0.5 | – | 43 mmHg | – | – | – | – | – | – |
| COc1ccc(C#Cc2ccc(Cl)cc2)c(CC(C)N(C)CCc2ccc(OC)c(OC)c2)c1 (configuration not stated) | 0.3 µM | 85% | >0.5 | – | – | 46 mmHg | – | – | – | – | – |
| COc1ccc(C#Cc2ccccc2)c(CC(C)NCCc2ccc([N+](=O)[O-])cc2)c1 (configuration not stated) | >3 µM | >66% | <0.05 Ei | – | – | 66 mmHg | – | – | – | – | – |
| COc1ccc(C#Cc2ccccc2)c(CC(C)N(C)Cc2ccc(OC)c(OC)c2)c1 (configuration not stated) | 3 µM | 50% | <0.05 | – | 20 mmHg | – | – | – | – | – | – |
| COc1cccc(CC(C)NCCc2ccc(OC)c(OC)c2)c1 (configuration not stated) | >10 µM | – | – | – | – | 18 mmHg | – | – | – | – | – |
| COc1ccc(C#Cc2ccccc2)c(CCCN(C)C)c1 | 0.3 µM | 110% | >0.5 | – | – | 22 mmHg | – | – | – | – | – |

| Structure (SMILES) | C175 [1] | Contractile force, % of control [2] | P (Ei) [3] | Max fall in blood pressure [4] | Max fall in blood pressure [5] | Max fall in blood pressure [6] | Change [7] | Change [8] | Change [9] | Change [10] | Control [2] |
| --- | --- | --- | --- | --- | --- | --- | --- | --- | --- | --- | --- |
| COc1ccc(C#Cc2ccccc2)c(CC(C)N(C)CCc2cccc(Cl)c2)c1 (configuration not stated) | 0.005 µM | 95% | 0.53 | 64 mmHg | – | – | – | – | – | – | – |
| COc1ccc(CCN(C)C(C)CCc2cc(F)ccc2C#Cc2ccccc2)cc1OC (configuration not stated) | 0.34 µM | 85% | 0.45 | – | – | 50 mmHg | – | – | – | – | – |
| COc1ccc(C#Cc2ccccc2)c(CC(C)NCCc2cccc3ccccc23)c1 (configuration not stated) | 0.083 µM | 77% | 0.003 | – | – | 48 mmHg | – | – | – | – | – |
| COc1cccc(CCNC(C)Cc2cc(OC)ccc2C#Cc2ccccc2)c1 (configuration not stated) | 0.004 µM | 115% | 0.019 | – | 56 mmHg | – | – | – | – | – | – |
| COc1ccc(C#Cc2ccc(F)cc2)c(CC(C)N(C)CCc2ccc(OC)c(OC)c2)c1 (configuration not stated) | 0.0013 µM | 78% | 0.003 | 43 mmHg | – | – | – | – | – | – | – |
| CCCCN(CCc1ccc(OC)c(OC)c1)C(C)Cc1cc(OC)ccc1C#Cc1ccccc1 (configuration not stated) | >3 µM | – | – | – | – | 49 mmHg | – | – | – | – | – |
| COc1ccc(C#Cc2ccccc2)c(CC(C)N(C)CCCc2ccccc2)c1 (configuration not stated) | 2.5 µM | 95% | >0.5 | – | – | 52 mmHg | – | – | – | – | – |
| COc1ccc(C#Cc2ccccc2)c(CC(C)N(C)CCc2cccc3ccccc23)c1 (configuration not stated) | 0.19 µM | 61% | 0.005 | – | – | – | – | – | – | – | – |
| COc1cc(CCN(C)C(C)CCc2cc(OC)ccc2C#Cc2ccccc2)cc(OC)c1 (configuration not stated) | 0.095 µM | 105% | 0.15 | – | – | 42 mmHg | – | – | – | – | – |
| COc1ccc(C#Cc2ccc(N(C)C)cc2)c(CC(C)N(C)CCc2ccc(OC)c(OC)c2)c1 (configuration not stated) | 0.035 µM | 115% | 0.009 | 69 mmHg | – | – | – | – | – | – | – |
| COc1ccc(C#Cc2ccccc2)c(CC(C)NCCc2cccc(Cl)c2)c1 (configuration not stated) | 0.03 µM | 85% | 0.007 | 52 mmHg | – | – | – | – | – | – | – |
| COc1ccc(C#Cc2ccccc2)c(CC(C)N(C)CCc2cccc(Cl)c2Cl)c1 (configuration not stated) | 0.015 µM | 58% | 0.007 | 111 mmHg | – | – | – | – | – | – | – |
| COc1ccc(C#Cc2ccccc2)c(CCC(C)N(C)CCc2ccc(OC)c(OC)c2)c1 (configuration not stated) | 0.025 µM | 135% | 0.055 | – | – | 40 mmHg | -71% | -47% | -42% | -34% | – |
| COc1ccc(C#Cc2ccccc2)c(CCC(C)NCCc2ccc(OC)c(OC)c2)c1 (configuration not stated) | 0.07 µM | 123% | 0.001 | – | – | 20 mmHg | – | – | – | – | – |
| COc1cc(CCNC(C)CCc2cc(OC)ccc2C#Cc2ccccc2)cc(OC)c1 (configuration not stated) | 2.1 µM | 87% | 0.045 | – | – | 34 mmHg | – | – | – | – | – |
| COc1ccc(C#Cc2ccccc2)c(CCN(C)C)c1 | 3 µM | – | >0.05 | – | – | 18 mmHg | – | – | – | – | 90% |
| COC(=O)C1=C(C)NC(C)=C(C(=O)OC)C1c1ccccc1[N+](=O)[O-] [NIFEDIPINE] | 0.013 µM | 85% | 0.014 | – | 52 mmHg | – | – | – | – | – | – |
